Test [1] has as its target T1, human TRPV1 (Homo sapiens, UniProt Q8NER1). The experiment in a line: FLIPR antagonism of pH activation, hTRPV1 in CHO cells. Type of test: cell-based. The note with it: read-out: IC50 [pH], inhibition of pH activation.
Test [2] concerns capsaicin-induced hypothermia. The experiment in a line: Capsaicin-induced hypothermia in mice. Type of test: in vivo. The note with it: for inhibition of the effect of capsaicin on body temperature: 0.3 mg/Kg po 15 min before capsaicin 3 mg/Kg ip. The gist of the method: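 Mice, n = 5 per group. Body temperature (°C) was recorded after capsaicin challenge, with readings taken up to 60 min. Data are given as mean ± SEM and compared with vehicle-treated animals, with significance at p < 0.05.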

Test [3] has as its system CCI-induced cold allodynia (neuropathic pain model). The settings on record: rat, po; cited from earlier work.
The target of test [4] is T1, human TRPV1. Put plainly: FLIPR antagonism of capsaicin. Type of test: cell-based.
For test [5], the system named is capsaicin-induced hypothermia. The note with it: mice; cited from earlier work.

Where two headings read alike, the source gives them in different places.

T1 sequence (Q8NER1 whole entry): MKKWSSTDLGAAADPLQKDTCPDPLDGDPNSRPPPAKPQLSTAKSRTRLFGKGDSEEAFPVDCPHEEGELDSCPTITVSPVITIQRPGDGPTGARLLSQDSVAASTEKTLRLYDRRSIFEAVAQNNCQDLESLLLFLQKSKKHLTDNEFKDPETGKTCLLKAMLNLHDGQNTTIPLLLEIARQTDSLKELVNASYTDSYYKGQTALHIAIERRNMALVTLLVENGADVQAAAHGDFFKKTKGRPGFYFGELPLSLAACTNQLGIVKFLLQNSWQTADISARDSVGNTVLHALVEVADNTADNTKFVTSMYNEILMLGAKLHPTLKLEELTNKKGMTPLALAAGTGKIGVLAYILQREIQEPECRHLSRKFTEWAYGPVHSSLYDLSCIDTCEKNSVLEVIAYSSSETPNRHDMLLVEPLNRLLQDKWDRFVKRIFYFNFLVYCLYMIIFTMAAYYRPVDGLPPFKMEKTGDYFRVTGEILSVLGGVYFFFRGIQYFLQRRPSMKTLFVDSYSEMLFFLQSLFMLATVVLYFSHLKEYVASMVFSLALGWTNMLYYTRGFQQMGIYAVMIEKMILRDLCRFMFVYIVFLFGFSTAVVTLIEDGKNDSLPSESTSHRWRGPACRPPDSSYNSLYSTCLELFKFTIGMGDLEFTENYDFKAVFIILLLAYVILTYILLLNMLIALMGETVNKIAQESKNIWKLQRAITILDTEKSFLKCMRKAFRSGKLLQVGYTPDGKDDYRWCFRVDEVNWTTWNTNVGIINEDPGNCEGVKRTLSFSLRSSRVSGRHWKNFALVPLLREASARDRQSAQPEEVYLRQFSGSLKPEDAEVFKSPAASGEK

On to `C[C@@H](C(=O)NCc1ccc(C(F)(F)F)nc1SC1CCCCC1)c1ccc(NS(C)(=O)=O)c(F)c1` [24R, (R)-N-((2-(Cyclohexylthio)-6-(trifluoromethyl)pyridin-3-yl)methyl)-2-(3-fluoro-4-(methylsulfonamido)phenyl)propanamide], for which, at human TRPV1 [1], the concentration for half-maximal inhibition (IC50) is above 1 µM.

Regarding `C[C@H](C(=O)NCc1ccc(C(F)(F)F)nc1SC1CCCCC1)c1ccc(NS(C)(=O)=O)c(F)c1` [24S, (S)-N-((2-(Cyclohexylthio)-6-(trifluoromethyl)pyridin-3-yl)methyl)-2-(3-fluoro-4-(methylsulfonamido)phenyl)propanamide], in test [2], the “effect on capsaicin-induced hypothermia” value is “blocked capsaicin-induced hypothermia”. In addition, the “inhibition of the effect of capsaicin on body temperature” value in test [2] (at 15 min) is “partial inhibition”; in test [2] (at 30 min), “completely inhibited”.

As for `C[C@H](C(=O)NCc1ccc(C(C)(C)C)cc1)c1ccc(NS(C)(=O)=O)c(F)c1` [compound 1], in test [3], the ED50 anti-allodynic efficacy is 26.6 mg/kg.

With `CC1CCN(c2nc(C(F)(F)F)ccc2CNC(=O)[C@@H](C)c2ccc(NS(C)(=O)=O)c(F)c2)CC1` [compound 2], the “fold better than prototype 1 for CAP antagonism” value at human TRPV1 [4] (ratio versus 1) is listed as “approximately 100 fold”. For the same compound, the ED50 anti-allodynic efficacy in test [3] is 0.9 mg/kg. In addition, the “effect on capsaicin-induced hypothermia” value in test [5] is given as “blocked capsaicin-induced hypothermia”.

In the case of `CC(C(=O)NCc1ccc(C(F)(F)F)nc1SCC(F)(F)F)c1ccc(NS(C)(=O)=O)c(F)c1` (centres unmarked) [compound 11, 2-(3-Fluoro-4-(methylsulfonamido)phenyl)-N-((2-(2,2,2-trifluoroethylthio)-6-(trifluoromethyl)pyridin-3-yl)methyl) propanamide], the half-inhibitory concentration (IC50) at human TRPV1 [1] is above 1 µM.

Regarding `CC(C(=O)NCc1ccc(C(F)(F)F)nc1SCCC(=O)O)c1ccc(NS(C)(=O)=O)c(F)c1` (centres unmarked) [compound 20, 3-(3-((2-(3-Fluoro-4-(methylsulfonamido)phenyl)propanamido)methyl)-6-(trifluoromethyl)pyridin-2-ylthio) propanoic acid], on human TRPV1 [1], the 50% inhibitory concentration (IC50) is above 1 µM.

In the case of `CC(C(=O)NCc1ccc(C(F)(F)F)nc1SCCC(=O)N1CCCC1)c1ccc(NS(C)(=O)=O)c(F)c1` (centres unmarked) [compound 22, 2-(3-Fluoro-4-(methylsulfonamido)phenyl)-N-((2-(3-oxo-3-(pyrrolidin-1-yl)propylthio)-6-(trifluoromethyl)pyridin-3-yl)methyl)propanamide], the concentration for half-maximal inhibition (IC50) at human TRPV1 [1] is above 1 µM.

Take `CC(C(=O)NCc1ccc(C(F)(F)F)nc1SC1CCCC1)c1ccc(NS(C)(=O)=O)c(F)c1` (centres unmarked) [compound 23, N-((2-(Cyclopentylthio)-6-(trifluoromethyl)pyridin-3-yl)methyl)-2-(3-fluoro-4-(methylsulfonamido)phenyl)propanamide]: the 50% inhibitory concentration (IC50) at human TRPV1 [1] is above 1 µM.

In the case of `CC(C(=O)NCc1ccc(C(F)(F)F)nc1[S+]([O-])C1CCCCC1)c1ccc(NS(C)(=O)=O)c(F)c1` (centres unmarked) [compound 25, N-((2-(Cyclohexylsulfinyl)-6-(trifluoromethyl)pyridin-3-yl)methyl)-2-(3-fluoro-4-(methylsulfonamido)phenyl)propanamide], the IC50 at human TRPV1 [1] was above 1 µM.

As to `CC(C(=O)NCc1ccc(C(F)(F)F)nc1S(=O)(=O)C1CCCCC1)c1ccc(NS(C)(=O)=O)c(F)c1` (centres unmarked) [compound 26, N-((2-(Cyclohexylsulfonyl)-6-(trifluoromethyl)pyridin-3-yl)methyl)-2-(3-fluoro-4-(methylsulfonamido)phenyl)propanamide], the concentration for half-maximal inhibition (IC50) at human TRPV1 [1] is above 1 µM.

For the compound `CC(C(=O)NCc1ccc(C(F)(F)F)nc1SC1CCCCC1C)c1ccc(NS(C)(=O)=O)c(F)c1` (centres unmarked) [compound 28, 2-(3-Fluoro-4-(methylsulfonamido)phenyl)-N-((2-(2-methylcyclohexylthio)-6-(trifluoromethyl)pyridin-3-yl)methyl)propanamide], the 50% inhibitory concentration (IC50) on human TRPV1 [1] is above 1 µM.

`CCC1CCC(Sc2nc(C(F)(F)F)ccc2CNC(=O)C(C)c2ccc(NS(C)(=O)=O)c(F)c2)CC1` (centres unmarked) [compound 29, N-((2-(4-Ethylcyclohexylthio)-6-(trifluoromethyl)pyridin-3-yl)methyl)-2-(3-fluoro-4-(methylsulfonamido)phenyl)propanamide]: the half-inhibitory concentration (IC50) on human TRPV1 [1] was above 1 µM.

Regarding `CC(C(=O)NCc1ccc(C(F)(F)F)nc1SCC1CCCCC1)c1ccc(NS(C)(=O)=O)c(F)c1` (centres unmarked) [compound 31, N-((2-(Cyclohexylmethylthio)-6-(trifluoromethyl)pyridin-3-yl)methyl)-2-(3-fluoro-4-(methylsulfonamido)phenyl)propanamide], the “fold less potent than 24” value at human TRPV1 [4] (ratio of Ki(CAP) versus 24) came to 2.5 fold.

Consider `CC(C(=O)NCc1ccc(C(F)(F)F)nc1SCc1ccco1)c1ccc(NS(C)(=O)=O)c(F)c1` (centres unmarked) [compound 37, 2-(3-Fluoro-4-(methylsulfonamido)phenyl)-N-((2-(furan-2-ylmethylthio)-6-(trifluoromethyl)pyridin-3-yl)methyl)propanamide], for which the half-inhibitory concentration (IC50) at human TRPV1 [1] was above 1 µM.

Consider `CC(C(=O)NCc1ccc(C(F)(F)F)nc1SCc1cccs1)c1ccc(NS(C)(=O)=O)c(F)c1` (centres unmarked) [compound 38, 2-(3-Fluoro-4-(methylsulfonamido)phenyl)-N-((2-(thiophen-2-ylmethylthio)-6-(trifluoromethyl)pyridin-3-yl)methyl)propanamide], for which the IC50 at human TRPV1 [1] was above 1 µM.

For the compound `CC(C)C[C@H](CN)CC(=O)O` [pregabalin], the ED50 anti-allodynic efficacy in test [3] was 42.2 mg/kg.

Source of the values: publication PMC6957258 (Bioorganic & medicinal chemistry, 2013).
